Experimental data reported in ChEMBL document CHEMBL3286352, “Dimeric flavonoids from Arrabidaea brachypoda and assessment of their anti-Trypanosoma cruzi activity” (J Nat Prod, 2014).
Calls of active or inactive are those of the source. The calls are words filed in the database; no cut-off is given here.

Assays:
[1] = system: Trypanosoma cruzi; assay: Antitrypanosomal activity against trypomastigote stage of Trypanosoma cruzi Y assessed as living parasites level after 24 hrs by Neubauer chamber analysis; format: functional, organism-based
Procedure, shortened: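 Y trypomastigotes from LLC-MK2 culture supernatants, 4 × 10^5 per well. Five concentrations, 0.24–20 μM, from DMSO stocks diluted in medium. Incubated 24 h at 37 °C, 5% CO2. Live parasites counted and compared with untreated culture. Run in triplicate, at least three independent experiments. IC50 as mean ± SD.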

[2] = system: Trypanosoma cruzi; assay: Antitrypanosomal activity against amastigote stage of Trypanosoma cruzi Y in BALB/c mouse peritoneal macrophages assessed as reduction of number of intracellular parasites per 100 cells after 4 days by hematoxylin/eosin staining-based optical microscopic analysis; format: functional, organism-based; conditions: 96 h
Procedure, shortened: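 Macrophages plated 2 × 10^5 per well on coverslips in RPMI + 10% FBS for 24 h, infected with trypomastigotes at 10 parasites per macrophage for 2 h, then washed. Compounds at five concentrations, 0.12–10 μM, in triplicate for 6 h. Medium replaced, 4 days further culture. Coverslips fixed in absolute alcohol. IC50 taken as concentration halving amastigotes per 100 macrophages; mean ± SD of three independent experiments.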

[3] = Cytotoxicity against BALB/c mouse peritoneal macrophages after 72 hrs by AlamarBlue assay; format: cell-based, Peritoneal macrophage cell; conditions: read-out: LC50
Procedure, shortened: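 Peritoneal exudate macrophages from BALB/c mice, 1 × 10^5 cells/well in phenol-red-free RPMI-1640 with 10% FBS and 50 μg/mL gentamycin, pre-incubated 24 h at 37 °C, 5% CO2. Compounds from DMSO stocks diluted in medium, five concentrations 0.24–20 μM in triplicate, 72 h. AlamarBlue added over 10 h, read at 570/600 nm. LC50 from three independent experiments, mean ± SD.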

[4] = molecular target: Cruzipain (Trypanosoma cruzi) (UniProt P25779); assay: Inhibition of recombinant Trypanosoma cruzi cruzain at 25 uM preincubated for 10 mins followed by substrate addition measured after 10 mins relative to control
Cruzipain (Trypanosoma cruzi), sequence (P25779 123-467 limits assumed): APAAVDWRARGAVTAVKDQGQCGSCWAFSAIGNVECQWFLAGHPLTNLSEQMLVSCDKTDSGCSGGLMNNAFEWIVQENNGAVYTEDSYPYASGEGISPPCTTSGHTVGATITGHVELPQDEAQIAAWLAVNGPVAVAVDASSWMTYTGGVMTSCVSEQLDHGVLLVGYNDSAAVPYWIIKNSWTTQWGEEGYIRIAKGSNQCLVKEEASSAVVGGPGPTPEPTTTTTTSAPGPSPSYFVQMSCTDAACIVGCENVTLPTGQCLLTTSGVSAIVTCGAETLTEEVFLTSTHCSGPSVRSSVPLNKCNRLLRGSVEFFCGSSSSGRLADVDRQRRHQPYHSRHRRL
Procedure, shortened: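 Recombinant cruzain activated in 0.1 M acetate buffer pH 5.5 with 5.5 mM DTT, adjusted to 0.1 μM. Enzyme in phosphate buffer with 0.01% Triton. Preincubated with compound 10 min at 35 °C, then fluorogenic substrate added for 10 min. Inhibition % = 100 − (A1/A × 100) against cruzain plus substrate RFU. Triplicate; E-64c as standard.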

[5] = system: Trypanosoma cruzi; assay: Antitrypanosomal activity against trypomastigote stage of Trypanosoma cruzi Y infected in BALB/c mouse peritoneal macrophages assessed as inhibition of host cell invasion at 10 uM after 2 hrs by hematoxylin/eosin staining-based optical microscopic analysis; format: functional, organism-based
Procedure, shortened: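 Macrophages at 1 × 10^5 per well on coverslips in RPMI + 10% FBS for 24 h. Infected with trypomastigotes at 100 per macrophage and treated at 10 μM, with amphotericin B 10 μM as reference. Incubated 2 h at 37 °C, washed, then 2 h more in medium. Fixed in absolute alcohol. Percentage of infected macrophages counted after H&E.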

[6] = system: Trypanosoma cruzi; assay: Antitrypanosomal activity against blood stage trypomastigote form of Trypanosoma cruzi Y infected in BALB/c mouse assessed as reduction of blood parasitemia at 100 mg/kg, po qd administered for 5 days relative to control; format: functional; set-up: scale not given: the % may be the effect or the level left
Procedure, shortened: (§1)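 Female BALB/c mice, 6–8 weeks, infected ip with 10^4 bloodstream Y trypomastigotes, six per group. From day 5, oral dosing once daily for five days, vehicle saline with 20% DMSO; untreated infected group got vehicle. Motile parasites counted in 5 μL tail-vein fresh blood. Survival checked daily to day 30. Means ± SEM.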

[7] = system: Trypanosoma cruzi; assay: Antitrypanosomal activity against blood stage trypomastigote form of Trypanosoma cruzi Y infected in BALB/c mouse assessed as reduction of mortality at 100 mg/kg, po qd administered for 5 days measured for 30 days; format: functional, organism-based; set-up: dose 100 mg/kg; procedure, shortened: as §1
[8] = system: Mus musculus; assay: Toxicity in BALB/c mouse infected with blood stage trypomastigote form of Trypanosoma cruzi Y at 100 mg/kg, po qd administered for 5 days measured during compound treatment; format: organism-based; set-up: dose 100 mg/kg, route oral; conditions: in vivo, 120 h; procedure, shortened: as §1

Structure (SMILES)	IC50 [1]	IC50 [2]	CC50 at 72 h [3]	inhibition [4]	inhibition [5]	Activity [6]	Activity [7]	Activity [8]
COc1ccc(/C=C/[C@@H]2c3c(OC)cc(O)cc3O[C@H]3c4c(OC)cc(O)cc4O[C@H](c4ccccc4)[C@@H]23)cc1	5.3 µM	6 µM	15.6 µM	0%	Active	92%	Active	Non-toxic
CN(C)c1ccc(C(=C2C=CC(=[N+](C)C)C=C2)c2ccc(N(C)C)cc2)cc1 [GENTIAN VIOLET]			0.48 µM					
COc1cc(O)cc2c1[C@@H](/C=C/c1ccccc1)[C@@H]1[C@@H](c3ccccc3)Oc3cc(O)cc(OC)c3[C@@H]1O2	6.6 µM	6.8 µM	17.3 µM	0%	Active			
O=C(Cn1ccnc1[N+](=O)[O-])NCc1ccccc1 [BENZNIDAZOLE]	11.3 µM		> 20 µM		Active	99%		
COc1cc(O)cc2c1[C@@H](/C=C/c1ccc(O)cc1)[C@@H]1[C@@H](c3ccccc3)Oc3cc(O)cc(OC)c3[C@@H]1O2	> 20 µM	> 20 µM	> 20 µM	0%				
CC(C)CCNC(=O)[C@H](CC(C)C)NC(=O)[C@H]1O[C@@H]1C(=O)O				100%				
